Data on four compounds can be found in paper PMC6726451 (Science Advances, 2019).

The target in assay [1] is T1, TtClpP (Thermus thermophilus, UniProt Q5SKM8). Kind of assay: Solution-state methyl NMR of Ile-δ1-CH3-labeled TtClpP. In kind it is binding. Conditions: 2 mM bortezomib, TtClpP 250 μM, 60°C. In outline:
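Uniformly 2H,15N-labelled TtClpP carrying Ile-δ1-13CH3 labels, and its S97A mutant, were used. Protein was expressed in D2O and refolded from urea-solubilised inclusion bodies by NiNTA and SEC. Protein (250 μM) was mixed with 2 mM test compound or the DMSO equivalent in 100 mM tris (pH 8.5), 100 mM NaCl and 5% glycerol. 2D SOFAST-methyl-TROSY spectra were recorded at 700 MHz and 60°C, for 10–120 min per sample.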

In the next assay the test system is MtbClpXP1P2 complex. Conditions: in vivo cell screen; cited from earlier work.
Assay [2] addresses T1, TtClpP. Kind of assay: Dynamic light scattering, hydrodynamic radius of TtClpP. Conditions: 5 mM bortezomib; for hydrodynamic radius Rhyd of TtClpP: TtClpP 3 μM. The essentials: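 TtClpP (3 μM) was measured in 100 mM tris (pH 8.5), 100 mM NaCl and 5% glycerol, with no additive or with 5 mM bortezomib added, at 25° or 45°C. Each condition was run in triplicate, three times for each of two TtClpP samples. Hydrodynamic radius is the average of these replicates.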

Another assay deals with EcClpP (Escherichia coli, UniProt P0A6G7). The experiment in a line: EcClpP peptidase activity, PKMamc degradation. Format: biochemical. In outline: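 Purified E. coli ClpP was mixed in 50 mM Hepes (pH 7.6) and 50 mM NaCl with the fluorogenic tripeptide PKMamc (100 μM working concentration) and test compound, or a matching DMSO volume. AMC release was read at 340-nm excitation and 462-nm emission at defined intervals. An apparent IC50 was derived from peptidase activity.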

Assay [3] addresses T2, MtbClpP1P2 complex (Mycobacterium tuberculosis, UniProt P9WPC3+P9WPC5). The experiment in a line: MtbClpP1P2 peptidase activity. Format: biochemical.
The target in another assay is S97A TtClpP (Thermus thermophilus, UniProt Q5SKM8, S97A). Format: binding. Conditions: 2 mM bortezomib, S97A TtClpP 250 μM, 60°C.
The target of the next assay is TtClpP with TtClpX (Thermus thermophilus, UniProt Q5SKM8). Kind of assay: TtClpP peptidase activity in the presence of TtClpX. Format: biochemical. In outline:
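N-terminally truncated TtClpX and TtClpP were expressed in E. coli BL21RIL and purified by NiNTA and SEC. Concentrations are given as hexamer and tetradecamer. TtClpP (0.1 μM complex) was mixed with TtClpX at varying ClpX6/ClpP14 molar ratios in 50 mM Hepes (pH 7.6) and 50 mM NaCl, without or with 10 μM test compound. PKMamc hydrolysis was read at 340/462 nm, at 60°C unless otherwise indicated. The ratio giving half-maximal activation was derived from activation plotted against molar ratio.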

Assay [4] has as its target T1, TtClpP. The experiment in a line: Isothermal titration calorimetry fitted to the MWC model. Format: binding. In outline: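 TtClpP (10 μM, cell) was titrated with test compound (1.4 mM, syringe) in 50 mM Hepes (pH 7.6) and 50 mM NaCl at 25°, 35° and 45°C. Solutions were degassed. Each run used 19 injections 150 s apart with stirring at 750 rpm, in replicates. Integrated heats were fitted by nonlinear least squares to an MWC model with 14 identical single-site subunits. The fit gave KR, KT, γ, enthalpies and active fraction N.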
A general note: Isothermal titration calorimetry measures the heat released or taken up as one component is titrated into another.

The target of assay [5] is T1, TtClpP. Kind of assay: FtsZ degradation by TtClpP, SDS-gel electrophoresis. Conditions: 200 μM and 2 mM bortezomib, 37°C, TtClpP 1 μM complex. In kind it is biochemical. The essentials:
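Purified intrinsically disordered E. coli FtsZ (20 μM) was incubated at 37°C with TtClpP14 (1 μM) and the stated test-compound concentrations. Aliquots were withdrawn at set time points and resolved on a 15% SDS gel to follow FtsZ loss.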

The target in assay [6] is T1, TtClpP. The experiment in a line: MAS solid-state NMR chemical shift perturbations. In kind it is binding. Conditions: 10 mM bortezomib, sedimented TtClpP.
The subject of another assay is proteasome. Conditions: cited from earlier work.
Assay [7] has as its target T1, TtClpP. Kind of assay: FITC-casein degradation by TtClpP. Format: biochemical. Conditions: TtClpP 0.1 μM complex. The essentials: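 FITC-casein, passed over a G25 column to remove free fluorescein, was used at 0.15 μM with TtClpP14 (0.1 μM). Test compound was added at a range of concentrations. Fluorescence rise was monitored at 440-nm excitation, 509-nm emission and 495-nm cutoff. Initial degradation rates after temperature equilibration were plotted against compound concentration.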

Assay [8] concerns the target T1, TtClpP. The experiment in a line: TAMRA-FP labeling of TtClpP active-site serines. Conditions: TAMRA-FP 5 μM, TtClpP 1 mg/ml, bortezomib 100 μM. In kind it is biochemical.
Assay [9] has as its target T1, TtClpP. Kind of assay: TtClpP peptidase activity, PKMamc degradation. In kind it is biochemical. Conditions: Fig. 1B.
Assay [10] deals with T2, MtbClpP1P2 complex. Conditions: cited from earlier work.
The mark [11] stands for this setting: 35°C, absolute error 0.3 kcal/mol.
Where [12] appears, read: 45°C, absolute error 0.3 kcal/mol.

As usually defined, the IC50 is the midpoint of a concentration-inhibition curve. Broadly, the Kd is a measure of binding affinity in units of concentration. A higher Kd goes with a looser complex.

Several values for one entry are separate records, joined by “and”; a condition that tells them apart may be missing. Equal values may be shown once.

On to `CC(C)C[C@H](NC(=O)[C@H](Cc1ccccc1)NC(=O)c1cnccn1)B(O)O` [bortezomib], for which the “binding to wild-type TtClpP by spectral changes” value on TtClpP [1] is “unambiguously confirms binding”. Further, in the assay with MtbClpXP1P2 complex, the “effect on GFPssrA degradation by the MtbClpXP1P2 complex” value was “inhibitor of GFPssrA degradation”. Moreover, the “increase in Rhyd of TtClpP on addition of bortezomib” value at TtClpP [2] was “approximately 8 Å”. The “hydrodynamic radius Rhyd of TtClpP” value on TtClpP [2] (25°C) is 6.673 ± 0.192 nm and 6.67 nm; on TtClpP [2] (45°C), 6.702 ± 0.176 nm. This compound also showed an IC50 on EcClpP of 1.6 µM. In addition, the “effect on MtbClpP1P2 peptidase activity” value at MtbClpP1P2 complex [3] was “could also activate the peptidase activity of the MtbClpP1P2 complex”. In addition, the “spectral changes of the S97A mutant” value at S97A TtClpP is recorded as “no spectral changes were observed”. For the same compound, at TtClpP with TtClpX (bortezomib 10 μM, PKM-amc 100 μM), the “effect on TtClpP peptidase activity in the presence of ClpX” value is reported as “acted as an inhibitor”. Moreover, the “ClpX6/ClpP14 ratio at half-maximal peptidase activity” value on TtClpP with TtClpX (bortezomib-loaded TtClpP, bortezomib 10 μM) was 2.4 ± 0.3 and 2.4. Moreover, the “TtClpX6 concentration at half-maximal activation” value at TtClpP with TtClpX (in the presence of bortezomib, ratio 2.4) amounted to 120 nM. Besides, the “KT, association constant for the tense state” value is “No apparent cooperativity” on TtClpP [4] (25°C); 28000 M⁻¹ on TtClpP [4] (35°C, relative error 30%); 25000 M⁻¹ on TtClpP [4] (45°C, relative error 30%). Further, the “N, fraction of active or binding-competent protein” value was found to be 0.97 on TtClpP [4] (25°C), 0.97 at TtClpP [4] (35°C) and 1.00 at TtClpP [4] (45°C). Moreover, the figures for the “ΔHT, binding enthalpy of the T state” value on TtClpP [4] (25°C), at TtClpP [4] (setting [11]) and on TtClpP [4] (setting [12]) were “No apparent cooperativity”, -0.1 kcal/mol and -0.3 kcal/mol, respectively. Besides, the results for the “ΔHγ, conformational enthalpy between R and T conformations” value on TtClpP [4] (25°C), at TtClpP [4] (setting [11]) and on TtClpP [4] (setting [12]) were “No apparent cooperativity”, -0.3 kcal/mol and -0.2 kcal/mol, respectively. For the same compound, the “γ, equilibrium constant between R and T conformations in the absence of the ligand” value at TtClpP [4] (25°C) is reported as “No apparent cooperativity”; on TtClpP [4] (35°C, relative error 30%), 3.3. Moreover, the “ΔHR, binding enthalpy of the R state” value at TtClpP [4] (25°C, absolute error 0.3 kcal/mol) is -0.5 kcal/mol; on TtClpP [4] (setting [11]), -0.9 kcal/mol; on TtClpP [4] (setting [12]) it was -1.5 kcal/mol. Also, the “KR, association constant for the relaxed state” value on TtClpP [4] (45°C, relative error 30%) was determined as 65000 M⁻¹. Further, the Kd on TtClpP [4] (Kd,R = KR^−1, R state, higher affinity) was found to be 15 µM; at TtClpP [4] (Kd,T = KT^−1, T state, lower affinity), 40 µM. In addition, the “free bortezomib concentration at the R↔T crossover point” value at TtClpP [4] (R and T equally populated, MWC model) is on record as “around 2 μM”. In addition, the “FtsZ degradation by TtClpP” value on TtClpP [5] was “degradation of FtsZ was observed”. For the same compound, on TtClpP [6], the “chemical shift perturbations on addition of bortezomib” value is “bortezomib interacts with the active site”. Moreover, the “affinity for the chymotrypsin-like sites of the proteasome” value in the assay with proteasome is “nanomolar affinity”. Also, in the assay on proteasome, the “effect on the chymotrypsin site of the proteasome” value was “inhibits efficiently”. The “effect on the trypsin site of the proteasome” value in the assay on proteasome is given as “paradoxical activation”. Besides, at TtClpP [7], the “concentration dependence of FITC-casein degradation activation” value is “linear and no reduction of the activation was observed up to 100 μM”. In addition, the “effect on FITC-casein degradation” value at TtClpP [7] (FITC-casein 0.15 μM) is recorded as “a striking activation was observed”. In addition, the “TAMRA-FP labeling of TtClpP” value at TtClpP [8] was “failed to observe any increase of TAMRA-FP labeling”.

As to `NC(N)=O` [urea], at TtClpP [8], the “TAMRA-FP labeling of TtClpP” value is on record as “reduced the amount of TAMRA bound to ClpP”.

Take Bz-LL: the “activation of TtClpP peptidase activity compared with bortezomib” value at TtClpP [9] is listed as “capable to activate TtClpP, albeit with lower efficiency”. At MtbClpP1P2 complex [10], the “activation of MtbClpP1P2” value is on record as “most potent of these activators in Mtb”.

`O=c1oc(Cl)c(Cl)c2ccccc12` [DCC, dichloroisocoumarin]: the “TAMRA-FP labeling of TtClpP” value at TtClpP [8] was “reduced the amount of TAMRA bound to ClpP”.
